From the array DNA melting data of Ke et al. (doi:10.1101/2024.01.08.574731) come the findings set out here.

Data set [1] in a line: melting temperature; fluorescence melt of hairpins on a sequencing array, two-state fit, raised by 9.35 °C to match UV melts. The settings on record: sodium 0.088 M. In a few lines:
(§1)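 On a sequenced MiSeq flow cell, library hairpins with annealed Cy3 and quencher oligos were imaged for Cy3 fluorescence in 2.5 °C steps up to 60 °C, in 50 mM Na-HEPES pH 8.0, 25 mM NaCl. Normalisation used pre-quench Cy3 and control constructs. Bootstrapped two-state fits gave melting temperature and folding enthalpy, combined by inverse variance across four replicates and with fitted temperatures raised by 9.35 °C to match UV melts.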

Data set [2] is described as follows: folding enthalpy; higher = less favourable; fluorescence melt of hairpins on a sequencing array, two-state fit. The settings on record: sodium 0.088 M. In a few lines: as §1

For GTGATCGAAAGATGTCAC ((((((....)))..))), the Tm in data set [1] was 29.9 °C. Besides, the folding enthalpy in data set [2] is -13.7 kcal/mol.

Regarding GTGATCGAAAGATTGCAC ((((((....)))..))), the Tm in data set [1] is 30.4 °C. Also, the folding enthalpy in data set [2] is -14.5 kcal/mol.

GTGATCGGAAACGGTCAC ((((.((....)).)))): the Tm in data set [1] amounted to 55 °C. Further, the folding enthalpy in data set [2] was -42.8 kcal/mol.

Consider GTGATCGGAAACGGTTAC ((.(.((....)).).)), for which, in data set [1], the Tm was 31.9 °C. In addition, in data set [2], the folding enthalpy was -29.9 kcal/mol.

GTGATCTCGAAAGAGCAC (((..(((....)))))): in data set [1], the Tm was determined as 45.5 °C. In data set [2], the folding enthalpy was -25.7 kcal/mol.

Turning to GTGATGAAAATCAC (((((....))))), in data set [1], the Tm stood at 49.6 °C. Further, the folding enthalpy in data set [2] was -22.8 kcal/mol.

GTGATGGGAAACCATTAC ((.((((....)))).)): in data set [1], the Tm was 43.5 °C. For the same sequence, the folding enthalpy in data set [2] was -31.1 kcal/mol.

Consider GTGATGGGAAACTATCGC (.(((.(....).))).), for which, in data set [1], the Tm was found to be 35.2 °C. Besides, in data set [2], the folding enthalpy was -23.4 kcal/mol.

Turning to GTGATGTCGAAAGACCAC (((..(((....)))))), the Tm in data set [1] was found to be 40.4 °C. The folding enthalpy in data set [2] was -15 kcal/mol.

GTGATTACGAAAGTACAC (((..(((....)))))): the Tm in data set [1] worked out at 27.8 °C. In data set [2], the folding enthalpy was -10.1 kcal/mol.

In the case of GTGATTCGAAAGAACAC (((.(((....)))))), in data set [1], the Tm turned out to be 40.9 °C. The folding enthalpy in data set [2] was -24.8 kcal/mol.

In the case of GTGATTCGAAAGAAGCAC (((.(((....))).))), in data set [1], the Tm was 56.5 °C. Also, the folding enthalpy in data set [2] is -43.9 kcal/mol.

On to GTGCAAGGAAACTTGCGC (.(((((....))))).), for which the Tm in data set [1] turned out to be 59.1 °C. Further, the folding enthalpy in data set [2] is -27.6 kcal/mol.

For GTGCACCGAAAGGTACAC (((.(((....))).))), the Tm in data set [1] was 53.7 °C. The folding enthalpy in data set [2] is -36.5 kcal/mol.

As for GTGCACCGAAAGGTTCAC (((.(((....))).))), in data set [1], the Tm is 50.5 °C. In addition, in data set [2], the folding enthalpy is -42 kcal/mol.

For the sequence GTGCACGAAAGTGACAC ((((((....))).))), the Tm in data set [1] was determined as 52.9 °C. Further, in data set [2], the folding enthalpy is -25.9 kcal/mol.

GTGCACGAAAGTGGCCAC ((((((....)))..))): the Tm in data set [1] turned out to be 40.6 °C. The folding enthalpy in data set [2] was -13.3 kcal/mol.

In the case of GTGCACGAAAGTGTTCAC ((((((....)))..))), the Tm in data set [1] was determined as 37.4 °C. The folding enthalpy in data set [2] was -12.3 kcal/mol.

In the case of GTGCACGGAAACGTGCGC (.(((((....))))).), in data set [1], the Tm was 63.9 °C. Further, the folding enthalpy in data set [2] is -14.7 kcal/mol.

For the sequence GTGCAGCGAAAGCTCAC (((.(((....)))))), the Tm in data set [1] turned out to be 50.8 °C. The folding enthalpy in data set [2] was -27 kcal/mol.

With GTGCAGGGAAACCCACAC (((..((....))..))), the Tm in data set [1] was determined as 32.4 °C. In data set [2], the folding enthalpy was -19.2 kcal/mol.

Turning to GTGCAGGGAAACCCGCAC ((((.((....)).)))), the Tm in data set [1] worked out at 54.9 °C. In addition, the folding enthalpy in data set [2] is -42.2 kcal/mol.

For GTGCAGGGAAACCTGTGC (..((((....))))..), in data set [1], the Tm was found to be 44.6 °C. Also, in data set [2], the folding enthalpy is -21.6 kcal/mol.

Take GTGCAGTCGAAAGACCAC (((..(((....)))))): the Tm in data set [1] is 38.7 °C. Further, in data set [2], the folding enthalpy was -16.4 kcal/mol.

With GTGCATCGAAAGATACAC (((.(((....))).))), the Tm in data set [1] came out at 47 °C. In addition, in data set [2], the folding enthalpy is -35.2 kcal/mol.

Consider GTGCATGGAAACGTGCAC (((((.(....).))))), for which, in data set [1], the Tm worked out at 55.8 °C. In data set [2], the folding enthalpy is -47 kcal/mol.

Turning to GTGCCACGAAAGTGCAC (((.(((....)))))), in data set [1], the Tm came out at 58.5 °C. Besides, in data set [2], the folding enthalpy is -27.5 kcal/mol.

With GTGCCAGGAAACTGACAC (((.(((....))).))), in data set [1], the Tm is 47.5 °C. Besides, the folding enthalpy in data set [2] was -35.5 kcal/mol.

Consider GTGCCCCGAAAGGGTCAC (((.(((....))).))), for which, in data set [1], the Tm was 57.7 °C. For the same sequence, the folding enthalpy in data set [2] is -34.6 kcal/mol.

As to GTGCCCGAAAGGGAGCAC ((((((....)))..))), the Tm in data set [1] stood at 55.6 °C. The folding enthalpy in data set [2] was -25.2 kcal/mol.

As for GTGCCCGAAAGGGCCCAC ((((((....)))..))), the Tm in data set [1] worked out at 41 °C. Besides, in data set [2], the folding enthalpy was -5.79 kcal/mol.

In the case of GTGCCCGAAAGGGCGCAC ((((((....)))..))), in data set [1], the Tm was determined as 64.8 °C. The folding enthalpy in data set [2] is -8.85 kcal/mol.

As to GTGCCCGAAAGGGGACAC ((((((....)))..))), in data set [1], the Tm is 67 °C. In addition, in data set [2], the folding enthalpy was -12.2 kcal/mol.

Consider GTGCCCGAAAGGGGTCAC ((((((....)))..))), for which the Tm in data set [1] worked out at 48.6 °C. Also, in data set [2], the folding enthalpy was -15.7 kcal/mol.

As to GTGCCCGGAAACAGGCAC (((((.(....).))))), the Tm in data set [1] is 54.9 °C. In addition, the folding enthalpy in data set [2] was -40.4 kcal/mol.

Consider GTGCCGGGAAACCGGTAC ((.((((....)))).)), for which the Tm in data set [1] amounted to 57.2 °C. Besides, the folding enthalpy in data set [2] was -30.3 kcal/mol.

For GTGCCGGGAAACTGGCGC (.(((.(....).))).), the Tm in data set [1] came out at 53.4 °C. Further, the folding enthalpy in data set [2] was -30.4 kcal/mol.
